ChEMBL document CHEMBL1828575, “Design, synthesis and antiproliferative activities of biarylolefins based on polyhydroxylated and carbohydrate scaffolds” (Eur J Med Chem, 2011)

Tests used:
Assay type in all cases: functional
LOX IMVI = assay: Cytotoxicity against human LOXIMVI cells assessed as cellular growth at 10 uM after 48 hrs by SRB assay
Outline: (§1)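 NCI60 single-dose screen of cells in RPMI 1640 with 5% FBS and 2 mM L-glutamine, preincubated 24 h at 37 °C, 5% CO₂. Cells were then exposed 48 h to compound added from DMSO stock. TCA-fixed, stained with 0.4% SRB in 1% acetic acid, dye solubilised in 10 mM Tris base and read at 515 nm. Growth is given as percent of untreated control.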

OVCAR-3 [1] = assay: Antitumor activity against human OVCAR3 cells after 48 hrs by SRB assay; details: OVCAR-3, 48 h
Outline: (§2)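 NCI60 panel in RPMI 1640 with 5% FBS and 2 mM L-glutamine. Cells were plated at 5000–40,000/well by doubling time, held 24 h, then time-zero plates were TCA-fixed. Five concentrations (10-fold or half-log dilutions of DMSO stocks) were applied for 48 h at 37 °C, 5% CO2. Cells were fixed with cold TCA (10% final adherent, 16% suspension) and stained with 0.4% SRB. Bound dye was dissolved in 10 mM Tris and read at 515 nm. GI50, TGI and LC50 were calculated per line.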

COLO 205 = assay: Cytotoxicity against human COLO205 cells assessed as cellular growth at 10 uM after 48 hrs by SRB assay; outline: as §1
UACC-62 [2] = assay: Antitumor activity against human UACC62 cells after 48 hrs by SRB assay; details: UACC-62, 48 h
Outline: (§3)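 NCI60 panel cells grown in RPMI 1640 with 5% FBS and 2 mM L-glutamine, plated at 5000–40,000 cells/well and preincubated 24 h at 37 °C, 5% CO₂. Compound was added from DMSO at five concentrations, 10-fold or 1/2 log dilutions, then incubated 48 h.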

SNB-75 = assay: Antitumor activity against human SNB75 cells after 48 hrs by SRB assay; details: SNB-75, 48 h; outline: as §3
MDA-MB-468 = assay: Cytotoxicity against human MDA-MB-468 cells assessed as cellular growth at 10 uM after 48 hrs by SRB assay
Outline: (§4)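 NCI-60 panel lines grown in RPMI 1640 with 5% FBS and 2 mM L-glutamine. Plated at 5000–40,000 cells/well and preincubated 24 h at 37 °C, 5% CO₂, with time-zero plates fixed in TCA. Compounds, dissolved in DMSO and diluted in medium, were applied for 48 h. Cells were TCA-fixed (10% final for adherent, 16% for suspension) and stained with 0.4% SRB in 1% acetic acid. Dye was solubilised in 10 mM Tris base and read at 515 nm; growth was expressed as a percentage of untreated control.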

HCT-116 = assay: Antitumor activity against human HCT116 cells after 48 hrs by SRB assay; details: HCT-116, 48 h; outline: as §2
SK-MEL-5 = assay: Cytotoxicity against human SK-MEL-5 cells assessed as cellular growth at 10 uM after 48 hrs by SRB assay; outline: as §4
MDA-MB-435 = assay: Cytotoxicity against human MDA-MB-435 cells assessed as cellular growth at 10 uM after 48 hrs by SRB assay; outline: as §4
A498 = assay: Antitumor activity against human A498 cells after 48 hrs by SRB assay; details: A498, 48 h; outline: as §2
EKVX = assay: Cytotoxicity against human EKVX cells assessed as cellular growth at 10 uM after 48 hrs by SRB assay; outline: as §1
NCI-H226 [3] = assay: Antitumor activity against human NCI-H226 cells after 48 hrs by SRB assay; details: NCI-H226, 48 h; outline: as §2
MDA-MB-231 = assay: Cytotoxicity against human MDA-MB-231 cells assessed as cellular growth at 10 uM after 48 hrs by SRB assay; outline: as §4
SK-OV-3 = assay: Cytotoxicity against human SKOV3 cells assessed as cellular growth at 10 uM after 48 hrs by SRB assay; outline: as §4
SF-539 = assay: Antitumor activity against human SF539 cells after 48 hrs by SRB assay; details: SF-539, 48 h; outline: as §3
SF-268 = assay: Cytotoxicity against human SF268 cells assessed as cellular growth at 10 uM after 48 hrs by SRB assay; outline: as §4
RPMI-8226 = assay: Cytotoxicity against human RPMI8226 cells assessed as cellular growth at 10 uM after 48 hrs by SRB assay; outline: as §4
786-0 = assay: Cytotoxicity against human 786-0 cells assessed as cellular growth at 10 uM after 48 hrs by SRB assay; outline: as §1
SW-620 = assay: Antitumor activity against human SW620 cells after 48 hrs by SRB assay; details: SW-620, 48 h; outline: as §3
NCI-H226 [4] = assay: Cytotoxicity against human NCI-H226 cells assessed as cellular growth at 10 uM after 48 hrs by SRB assay; outline: as §4
OVCAR-3 [5] = assay: Cytotoxicity against human OVCAR3 cells assessed as cellular growth at 10 uM after 48 hrs by SRB assay; outline: as §4
NCI-H522 = assay: Cytotoxicity against human NCI-H522 cells assessed as cellular growth at 10 uM after 48 hrs by SRB assay; outline: as §4
PC-3 = assay: Cytotoxicity against human PC3 cells assessed as cellular growth at 10 uM after 48 hrs by SRB assay; outline: as §4
UACC-62 [6] = assay: Cytotoxicity against human UACC62 cells assessed as cellular growth at 10 uM after 48 hrs by SRB assay; outline: as §4
HCC 2998 = assay: Antitumor activity against human HCC2998 cells after 48 hrs by SRB assay; details: HCC 2998, 48 h; outline: as §2
HT-29 = assay: Cytotoxicity against human HT-29 cells assessed as cellular growth at 10 uM after 48 hrs by SRB assay; outline: as §1
KM12 = assay: Cytotoxicity against human KM12 cells assessed as cellular growth at 10 uM after 48 hrs by SRB assay; outline: as §1
[7] = read-out: LC50 (the source's name)
[8] = read-out: pLC50 (the source's name) (converted)

## COc1ccc(/C(=C2/O[C@@H]([C@H]3COC(C)(C)O3)[C@H]3OC(C)(C)O[C@@H]23)c2cc(OC)c(OC)c(OC)c2)cc1O
LOX IMVI
  Activity: 36.94%
OVCAR-3 [1]
  GI50: 2380 nM
  TGI: 5.34 µM
OVCAR-3 [1]; [7]
  CC50: 22.9 µM
COLO 205
  Activity: 120.76%
UACC-62 [2]; read-out: GI50
  GI50: 5.79 µM
UACC-62 [2]; [7]
  CC50: > 100 µM
UACC-62 [2]; read-out: TGI
  TGI: > 100 µM
UACC-62 [2]; read-out: pGI50 (converted)
  GI50: 57.5 µM
UACC-62 [2]; [8]
  CC50: > 100 µM
UACC-62 [2]; read-out: pTGI (converted)
  TGI: > 100 µM
SNB-75
  GI50: 1800 nM
  TGI: 6.31 µM
SNB-75; [7]
  CC50: 53.5 µM
MDA-MB-468
  Activity: 96.42%
HCT-116
  GI50: 4.14 µM
  LC50 (concentration giving 50% net cell kill): > 100 µM
  TGI: > 100 µM
SK-MEL-5
  Activity: 59.59%
MDA-MB-435
  Activity: 44.7%
A498; read-out: GI50
  GI50: 3.57 µM
A498; [7]
  CC50: > 100 µM
A498; read-out: TGI
  TGI: > 100 µM
A498; read-out: pGI50 (converted)
  GI50: 35.5 µM
A498; [8]
  CC50: > 100 µM
A498; read-out: pTGI (converted)
  TGI: > 100 µM
EKVX
  Activity: 90.16%
NCI-H226 [3]; read-out: GI50
  GI50: 2.59 µM
NCI-H226 [3]; [7]
  CC50: > 100 µM
NCI-H226 [3]; read-out: TGI
  TGI: > 100 µM
NCI-H226 [3]; read-out: pGI50 (converted)
  GI50: 25.7 µM
NCI-H226 [3]; [8]
  CC50: > 100 µM
NCI-H226 [3]; read-out: pTGI (converted)
  TGI: > 100 µM
MDA-MB-231
  Activity: 43.9%
SK-OV-3
  Activity: 36.02%
SF-539
  GI50: 2590 nM
  TGI: 6.63 µM
SF-539; [7]
  CC50: > 100 µM
SF-268
  Activity: 36.3%
RPMI-8226
  Activity: 63.56%
786-0
  Activity: 100.71%
SW-620; read-out: GI50
  GI50: 4.05 µM
SW-620; [7]
  CC50: > 100 µM
SW-620; read-out: TGI
  TGI: > 100 µM
SW-620; read-out: pGI50 (converted)
  GI50: 4.07 µM
SW-620; [8]
  CC50: > 100 µM
SW-620; read-out: pTGI
  TGI: > 100 µM
NCI-H226 [4]
  Activity: 107.94%
OVCAR-3 [5]
  Activity: 48%
NCI-H522
  Activity: 43.38%
PC-3
  Activity: 30.63%
UACC-62 [6]
  Activity: 93.16%
HCC 2998; read-out: GI50
  GI50: 1.32 µM
HCC 2998; [7]
  CC50: > 100 µM
HCC 2998; read-out: TGI
  TGI: > 100 µM
HCC 2998; read-out: pGI50 (converted)
  GI50: 20.9 µM
HCC 2998; [8]
  CC50: > 100 µM
HCC 2998; read-out: pTGI (converted)
  TGI: > 100 µM
HT-29
  Activity: 107.45%
KM12
  Activity: 26.71%
